The list is not random: actives were taken first. Their share in the collection is about 2.3%.
TRPC4 potent: allosterically enhances the mouse TRPC4 cation channel; 310,000 tested, 0.42% active; HEK293 TRPC4beta/mu-opioid, DAMGO EC20, Fluo-4 Ca2+ flux; hits give high values; Q9QUQ5; B-score at 10 µM;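 active = B-score of calcium response area above 5 SD of library B-scores, with initial fluorescence ratio within 5 SD of library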;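 also: B-score of integrated fluorescence ratio over time as area under calcium response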
Target sequence (Q9QUQ5 whole entry, looked up): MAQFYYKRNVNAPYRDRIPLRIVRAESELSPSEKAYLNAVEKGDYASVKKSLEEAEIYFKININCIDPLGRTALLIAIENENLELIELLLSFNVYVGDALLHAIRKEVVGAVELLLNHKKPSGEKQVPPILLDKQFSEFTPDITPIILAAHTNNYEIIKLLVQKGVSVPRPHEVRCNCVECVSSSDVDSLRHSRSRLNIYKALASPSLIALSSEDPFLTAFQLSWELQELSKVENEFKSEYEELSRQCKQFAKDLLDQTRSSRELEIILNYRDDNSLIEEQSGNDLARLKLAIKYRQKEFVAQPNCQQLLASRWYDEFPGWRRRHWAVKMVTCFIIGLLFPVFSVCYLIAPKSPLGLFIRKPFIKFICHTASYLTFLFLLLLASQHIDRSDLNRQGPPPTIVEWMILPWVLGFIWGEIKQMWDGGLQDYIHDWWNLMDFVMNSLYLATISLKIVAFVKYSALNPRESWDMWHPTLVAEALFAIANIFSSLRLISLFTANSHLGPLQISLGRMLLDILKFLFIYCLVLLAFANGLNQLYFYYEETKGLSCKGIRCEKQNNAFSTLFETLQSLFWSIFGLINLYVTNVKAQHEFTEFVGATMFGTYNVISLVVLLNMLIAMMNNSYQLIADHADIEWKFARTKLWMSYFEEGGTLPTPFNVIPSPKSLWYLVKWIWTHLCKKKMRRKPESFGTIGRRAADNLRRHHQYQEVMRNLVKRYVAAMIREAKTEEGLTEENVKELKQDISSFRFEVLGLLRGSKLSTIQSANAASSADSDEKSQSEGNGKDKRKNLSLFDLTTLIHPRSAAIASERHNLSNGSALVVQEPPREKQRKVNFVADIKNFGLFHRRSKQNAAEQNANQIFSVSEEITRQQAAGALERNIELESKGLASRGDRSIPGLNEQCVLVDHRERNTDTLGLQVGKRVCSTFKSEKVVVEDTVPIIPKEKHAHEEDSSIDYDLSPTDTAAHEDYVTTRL
TRPC6 activator: activates the mouse TRPC6 cation channel; Q61143; HEK293-TRPC6 membrane potential dye fluorescence; hits give high values; B-score at 10 µM; 310,000 tested, 0.13% active; AID 2550;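 active = B-score of the integrated fluorescence ratio above library mean plus 3 SD, and starting fluorescence ratio within library mean plus 5 SD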;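 also: higher score means more depolarization so channel activation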
TRPC4 block: blocks the mouse TRPC4 cation channel | Q9QUQ5 | HEK293 TRPC4beta/mu-opioid, DAMGO-evoked Fluo4 calcium flux; hits give low values | B-score at 10 µM | 300,000 tested, 0.39% active | AID 2247;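 active = B-score over 3 SD under the library average, no early fluorescence shift, positive overall ratio signal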
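Assay system: HEK293 cells with stable TRPC4beta plus mu-opioid receptor expression. Dosing: single dose. Measured by: Fluo4 Ca2+ flux fluorescence. Also added: DAMGO in two steps, submaximal then maximal. Read-out: B score from integrated Fluo4 fluorescence ratio.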
TRPC4 act: opens the mouse TRPC4 cation channel | Q9QUQ5 | HEK293 TRPC4beta/mu-opioid, Fluo4 calcium fluorescence; hits give high values | B-score at 10 µM | 310,000 tested, 0.49% active | AID 2237;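 active = B-score above 5 SD of library B-scores, and initial fluorescence ratio not above library mean plus 5 SD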;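 also: positive B-score marks a calcium rise read as TRPC4 activation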
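Assay system – TRPC4beta and mu-opioid receptor HEK293 stable cells · Measured by – Fluo4 fluorescence, kinetic · Schedule – dye loading 45 min room temperature, 110 s kinetic read · Read-out – B-scored integrated calcium fluorescence ratio · Controls – buffer and maximal DAMGO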
TRPC6 inhibitor: inhibitors of mouse TRPC6 channel; HEK293-TRPC6, membrane potential dye, ACh-evoked depolarization; hits give low values; Q61143; AID 2553; 310,000 tested, 1.1% active; B-score at 10 µM;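 active = B-score under library mean minus 3 SD, initial fluorescence not abnormally high, positive integrated signal ratio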;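 also: B-score derived from integrated fluorescence ratio over the kinetic read; more negative B-score means stronger inhibition of depolarization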
TRPC4 sel inh 2: second selectivity test of TRPC6 inhibitors: effect on mouse TRPC4. 920 tested, 42% active. inhibition, % at 10 µM. shares compounds with TRPC6 inhibitor. HEK293 TRPC4/MOR, membrane potential dye fluorescence; channel activated by saturating DAMGO dose;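 active = compounds whose fluorescence signal differed from control wells by over 3 SD, either direction, in both duplicate plates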
TRPC4 spec: tests whether TRPC6 inhibitors also affect mouse TRPC4 | shares compounds with TRPC6 inhibitor | HEK293 TRPC4/mu-opioid, membrane potential fluorescence | activity change, negative = inhibition, % at 10 µM | 920 tested, 61% active;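 active = rise or fall in signal beyond 3 SD of buffer-only wells in both replicate plates, either sign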;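 also: integrated kinetic ratio of fluorescence range over baseline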
HEK293 MPD ctr 2-1: second counter-screen for TRPC6 inhibitors: parental HEK293 cells; shares compounds with TRPC6 inhibitor; parental HEK293 membrane potential dye fluorescence; maximal acetylcholine challenge after compound addition; signal change vs control, % at 10 µM; 920 tested, 31% active; AID 2779;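 active = membrane potential signal moving either way by over 3 SD of the maximum-effect control, in both duplicate plates, meaning non-specific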
HEK293 MPD ctr-1: parental HEK293 nonspecific activity of TRPC6 inhibitors. shares compounds with TRPC6 inhibitor. 920 tested, 60% active. AID 2780. parental HEK293 membrane potential dye fluorescence. membrane potential signal change, % at 10 µM;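 active = membrane potential signal shifting up or down by more than 3 SD of buffer-only wells, on both duplicate plates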
HEK293 MPD ctr-2: checks TRPC6 modulator effects in parental HEK293 cells; shares compounds with TRPC6 inhibitor; membrane potential dye fluorescence; membrane potential signal change, % at 10 µM; 2,400 tested, 51% active;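 active = membrane potential signal moves up or down beyond 5 SD from buffer-only wells, on both duplicate plates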
HEK293 MPD ctr 2-2: second counter-screen for TRPC6 modulators: effect in parental HEK293 cells; 2,400 tested, 14% active; inhibition, % at 10 µM; shares compounds with TRPC6 inhibitor; membrane potential dye fluorescence; after compound, maximal acetylcholine stimulation; AID 488926;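 active = membrane potential signal drops by more than 5 SD from the mean control signal, in both duplicate plates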;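 also: plate controls were acetylcholine ECmax control wells for no effect and buffer only wells for full effect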
TRPC4/MOR mod: selectivity of TRPC6 modulators against mouse TRPC4 | HEK293 TRPC4/mu-opioid, membrane potential fluorescence | percent change from control (negative = decrease, positive = increase), % at 10 µM | shares compounds with TRPC6 inhibitor | 2,400 tested, 69% active;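 active = membrane potential signal moved up or down beyond 5 SD of buffer control wells, in both duplicate plates, actives on both sides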;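 also: plate controls were assay buffer wells for no effect and DAMGO maximal-effect wells for full effect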
TRPC4 ctr inh 2: second check of whether TRPC6 modulators also affect mouse TRPC4; inhibition, % at 10 µM; 2,400 tested, 55% active; HEK293 TRPC4/mu-opioid, membrane potential dye fluorescence; stimulated with maximal-effect DAMGO; shares compounds with TRPC6 inhibitor;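 active = drop in membrane potential signal beyond 5 SD of the control wells in both duplicate plates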;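 also: TRPC4 counter screen for TRPC6 hits run under conditions tuned for TRPC6 not TRPC4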
TRPC6 block conf: mouse TRPC6 inhibitor confirmation. inhibition, % at 10 µM. shares compounds with TRPC6 inhibitor. 3,300 tested, 43% active. HEK293-TRPC6, membrane potential dye, ACh-evoked depolarization;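 active = fluorescence ratio falls more than 5 SD below the full-stimulation control mean, in both duplicate runs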;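 also: integrated fluorescence ratio of peak minus minimum over baseline after agonist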
TRPC6 act confirm: confirmation of mouse TRPC6 activators | 2,800 tested, 11% active | shares compounds with TRPC6 inhibitor | AID 488961 | HEK293-TRPC6 membrane potential dye fluorescence, FDSS | activation, % at 10 µM;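 active = ratio signal rise beyond 5 SD above unstimulated control wells' mean, seen in both duplicate runs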;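 also: plate controls were buffer EC0 wells for no effect and acetylcholine ECmax response for full effect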
The depositor's hits bear a star.

Screening CCOC(=O)c1cc2[nH]c3ccccc3c2[n+](-c2ccc([N+](=O)[O-])cc2)c1N returned TRPC4 potent inactive, TRPC6 activator inactive, TRPC4 block inactive, TRPC4 act inactive and TRPC6 inhibitor inactive.
`COc1ccccc1-n1cc(CN2CCN(C3CCCC3)C(CCO)C2)cn1` (stereo unspecified) gave TRPC4 potent inactive, TRPC6 activator inactive, TRPC4 block inactive, TRPC4 act inactive, TRPC6 inhibitor -5.2*, HEK293 MPD ctr-2 inactive, HEK293 MPD ctr 2-2 inactive, TRPC4/MOR mod 10%*, TRPC4 ctr inh 2 inactive and TRPC6 block conf 36%*.
`N#Cc1cc(-c2ccccc2)nc(N2CCNCC2)n1` gave TRPC4 potent inactive, TRPC6 activator inactive, TRPC4 block inactive, TRPC4 act 78*, TRPC6 inhibitor -6.4*, HEK293 MPD ctr-2 inactive, HEK293 MPD ctr 2-2 inactive, TRPC4/MOR mod inactive, TRPC4 ctr inh 2 68%*, TRPC6 block conf 65%* and TRPC6 act confirm inactive.
Screening COc1ccc(CCNC(=O)c2cc3c(=O)n4ccccc4nc3n(C3CCCCC3)c2=N)cc1 returned TRPC4 potent inactive, TRPC6 activator inactive, TRPC4 block inactive, TRPC4 act inactive and TRPC6 inhibitor inactive.
`CC(C)CC1NC(C(=O)O)Cc2c1[nH]c1ccccc21` (stereo unspecified) gave TRPC4 potent inactive, TRPC6 activator inactive, TRPC4 block inactive, TRPC4 act inactive and TRPC6 inhibitor inactive.
`CC(C)c1cc(-c2cc(C(=O)Nc3ccccc3)on2)nc(NCC2CC2)n1` gave TRPC4 potent inactive, TRPC6 activator inactive, TRPC4 block inactive, TRPC4 act inactive and TRPC6 inhibitor inactive.
COc1ccc(S(=O)(=O)N2CCN(C(=O)c3cccc(Cl)c3)CC2)cc1 was read as TRPC4 potent inactive, TRPC6 activator inactive, TRPC4 block inactive, TRPC4 act inactive, TRPC6 inhibitor -5.6*, HEK293 MPD ctr-2 inactive, HEK293 MPD ctr 2-2 inactive, TRPC4/MOR mod 12%*, TRPC4 ctr inh 2 inactive and TRPC6 block conf 56%*.
For CCOCCCNC(=O)/C(C#N)=C/c1ccccc1F the results were TRPC4 potent inactive, TRPC6 activator inactive, TRPC4 block inactive, TRPC4 act inactive and TRPC6 inhibitor inactive.
c1ccc(CN2CCC(Nc3nc(-c4cccnc4)nc4ccccc34)CC2)cc1 was read as TRPC4 potent inactive, TRPC6 activator inactive, TRPC4 block inactive, TRPC4 act inactive, TRPC6 inhibitor -6.3*, HEK293 MPD ctr-2 -294%*, HEK293 MPD ctr 2-2 inactive, TRPC4/MOR mod -52%*, TRPC4 ctr inh 2 66%*, TRPC6 block conf 56%* and TRPC6 act confirm inactive.
For O=C(c1ccc([N+](=O)[O-])cc1)N(Cc1ccc(Cl)cc1)N1C(=O)CCCC1=O the results were TRPC4 potent inactive, TRPC6 activator 17*, TRPC4 block inactive, TRPC4 act 47*, TRPC6 inhibitor -16*, HEK293 MPD ctr-2 390%*, HEK293 MPD ctr 2-2 159%*, TRPC4/MOR mod 50%*, TRPC4 ctr inh 2 45%*, TRPC6 block conf 80%* and TRPC6 act confirm 122%*.
For COCCCNC(=O)c1cc2c(=O)n3cccc(C)c3nc2n(C(C)C)c1=N the results were TRPC4 potent inactive, TRPC6 activator inactive, TRPC4 block inactive, TRPC4 act inactive, TRPC6 inhibitor -5*, HEK293 MPD ctr-2 inactive, HEK293 MPD ctr 2-2 67%*, TRPC4/MOR mod inactive, TRPC4 ctr inh 2 30%*, TRPC6 block conf 45%* and TRPC6 act confirm inactive.
For COCCNC(=S)N1CCCN(c2nc3cc(C)ccc3cc2C#N)CC1 the results were TRPC4 potent inactive, TRPC6 activator 12*, TRPC4 block inactive, TRPC4 act inactive, TRPC6 inhibitor inactive, HEK293 MPD ctr-2 inactive, HEK293 MPD ctr 2-2 inactive, TRPC4/MOR mod inactive, TRPC4 ctr inh 2 34%* and TRPC6 act confirm 136%*.
`O=C(Nc1cccc(NC(=O)c2ccc(Br)o2)n1)c1ccc(Br)o1` gave TRPC4 potent inactive, TRPC6 activator inactive, TRPC4 block inactive, TRPC4 act inactive, TRPC6 inhibitor -6.3*, HEK293 MPD ctr-2 inactive, HEK293 MPD ctr 2-2 inactive, TRPC4/MOR mod inactive, TRPC4 ctr inh 2 inactive, TRPC6 block conf inactive and TRPC6 act confirm inactive.
Cc1c(Cl)cccc1NC(=O)N1CCCN(c2nc(-c3ccccc3)ns2)CC1 was read as TRPC4 potent inactive, TRPC6 activator inactive, TRPC4 block inactive, TRPC4 act inactive and TRPC6 inhibitor inactive.
Screening COc1ccc(NC(=O)c2ccccc2Oc2ccccc2)cc1 returned TRPC4 potent inactive, TRPC6 activator inactive, TRPC4 block inactive, TRPC4 act inactive and TRPC6 inhibitor inactive.
CC1C/C(=C/c2cccn2C)C(=O)/C(=C/c2cccn2C)C1 (stereo unspecified) was read as TRPC4 potent inactive, TRPC6 activator 79*, TRPC4 block inactive, TRPC4 act inactive, TRPC6 inhibitor inactive, HEK293 MPD ctr-2 active, HEK293 MPD ctr 2-2 inactive, TRPC4/MOR mod 440%*, TRPC4 ctr inh 2 inactive, TRPC6 block conf inactive and TRPC6 act confirm 311%*.

Screening data deposited in PubChem by Johns Hopkins Ion Channel Center.
